Only a selection was taken, and hits are over-represented in it overall.
T cruzi growth-1 = inhibitors of T. cruzi proliferation | T. cruzi beta-gal in NIH3T3, GalScreen luminescence, 90 h | inhibition, % at 8.34 µM | actives 5.9% (n = 77,000) | AID 624255;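 active means mean inhibition above about 93%, with at least 55% of replicates each passing it, limit read from the data, passing the limit was not always enough; inconclusive means only one of those two conditions holds; inactive means neither condition holds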
IDH1 mut inh = IDH1 R132H (human) inhibition | O75874 | IDH1 R132H reductase, diaphorase/resazurin fluorescence, 60 min | inhibition, % at 10 µM | actives 0.18% (n = 70,000) | AID 624101; in the data active means inhibition above about 34%; inconclusive means no clear call, values can overlap the other calls; inactive means below about 11%
KDM4C inh = inhibitors of human demethylase GASC-1 KDM4C; Q9H3R0; GST-KDM4C 2-372, H3K9me3 peptide, LANCE TR-FRET; inhibition, % at 12.5 µM; actives 0.15% (n = 96,000);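 active means mean replicate inhibition above about 25%, with at least 55% of replicates also reaching it, limit read from the data, passing the limit was not always enough; inconclusive means only one of those two conditions met; inactive means neither condition met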
Target sequence (Q9H3R0 2-372 limits assumed): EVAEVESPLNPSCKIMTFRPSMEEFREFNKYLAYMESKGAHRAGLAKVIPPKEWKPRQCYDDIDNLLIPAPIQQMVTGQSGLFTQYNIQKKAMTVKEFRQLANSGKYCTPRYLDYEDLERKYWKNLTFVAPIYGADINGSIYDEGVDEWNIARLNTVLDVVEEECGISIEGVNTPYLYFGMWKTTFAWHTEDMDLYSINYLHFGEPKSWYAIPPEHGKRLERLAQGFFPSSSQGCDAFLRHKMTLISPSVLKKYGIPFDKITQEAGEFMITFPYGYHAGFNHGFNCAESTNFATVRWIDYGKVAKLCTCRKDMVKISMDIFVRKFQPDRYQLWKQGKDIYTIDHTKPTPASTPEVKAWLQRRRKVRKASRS
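Test system: N-terminal GST-fused human GASC-1 (KDM4C) fragment, residues 2-372; quantity: GASC-1 enzyme at 10 nM final in reaction; dosing: single dose; schedule: 30 min demethylation and 1 h detection at room temperature; signal: LANCE TR-FRET, excitation 340 nm, emissions 618 and 671 nm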
T cruzi growth-2 = inhibitors of T. cruzi proliferation; shares compounds with T cruzi growth-1; T. cruzi beta-gal in NIH3T3, GalScreen luminescence, 90 h; inhibition, % at 8.35 µM; actives 72% (n = 5,600); AID 651739;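 active means mean replicate inhibition above about 95% and at least 55% of replicates individually reaching it, limit read from the data; inconclusive means only one of the two criteria is met; inactive means neither criterion is met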
T cruzi growth-3 = Trypanosoma cruzi proliferation inhibition; inhibition, % at 2.09 µM; actives 21% (n = 5,600); AID 651740; shares compounds with T cruzi growth-1; T. cruzi beta-gal in NIH3T3, GalScreen luminescence, 90 h;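 active means mean inhibition above about 95%, with at least 55% of replicates also reaching it, limit read from the data; inconclusive means meets just one of the two conditions; inactive means meets neither condition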
3T3 cytotox = kills mouse NIH/3T3 fibroblasts; shares compounds with T cruzi growth-1; NIH/3T3 viability, CellTiter-Glo ATP luminescence, 90 h; cytotoxicity (signal decrease), % at 8.35 µM; actives 14% (n = 5,600);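 active means mean signal decrease across replicates above about 35% based on untreated-well scatter, with enough replicates individually passing, limit read from the data; inconclusive means no rule stated though some were filed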
NIH3T3 tox 2 = NIH/3T3 (mouse) viability loss; shares compounds with T cruzi growth-1; NIH/3T3 viability, CellTiter-Glo ATP luminescence, 90 h; inhibition, % at 24.9 µM; actives 56% (n = 5,600);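 active means mean loss of cell viability signal at or above a set limit, and enough replicates individually reaching it; inconclusive means meets only the mean limit or only the replicate share; inactive means meets neither condition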
A number is an active result; . = inactive; ? = inconclusive; / = no result shown; ! = repeats disagree.

SMILES	T cruzi growth-1	IDH1 mut inh	KDM4C inh	T cruzi growth-2	T cruzi growth-3	3T3 cytotox	NIH3T3 tox 2
C[C@H]1CN([C@@H](C)CO)S(=O)(=O)c2ccc(C#CC3CC3)cc2O[C@@H]1CN(C)C(=O)C1CCC1	.	/	.	/	/	/	/
C[C@@H]1CCCCO[C@@H](CN(C)Cc2ccc(C(F)(F)F)cc2)[C@@H](C)CN([C@@H](C)CO)C(=O)c2cc(NC(=O)Nc3ccc(F)cc3)ccc2O1	108	.	.	98	107	.	.
C[C@@H]1CN([C@@H](C)CO)S(=O)(=O)c2ccc(Br)cc2O[C@@H]1CN(C)Cc1ccccc1	.	.	.	/	/	/	/
COC(=O)COc1ccc(NC(=O)c2ccc(NC(C)=O)cc2)cc1	/	.	/	/	/	/	/
COCC(=O)N1CCCCN2[C@H](C1)[C@@H](c1ccc(-c3ccc(F)cc3)cc1)[C@@H]2CO	.	/	.	/	/	/	/
COCCCNC(=O)c1cc(-c2ccccc2)nc2c(C)cc(C)cc12	/	.	/	/	/	/	/
C[C@@H]1CN([C@H](C)CO)C(=O)c2cc(NS(=O)(=O)c3ccc(Cl)cc3)ccc2O[C@@H]1CN(C)Cc1ccc(C(=O)Nc2ccccc2N)cc1	?	.	.	.	.	.	46.1
COc1ccccc1S(=O)(=O)N1CC[C@@H]2[C@@H](CO)N(C)c3ccc(-c4cccc(C#N)c4)cc3[C@@H]21	97.3	/	.	106.5	.	.	.
COc1ccc(-c2ccc([C@@H]3[C@@H](CO)N(C(=O)c4cccc(F)c4)[C@H]3C#N)cc2)cc1	?	/	.	.	.	.	.
C[C@H](CO)N1C[C@H](C)[C@H](CN(C)S(=O)(=O)c2ccccc2)Oc2ncc(C#Cc3ccccc3F)cc2C1=O	113.2	.	.	104.0	.	.	54.8
Cc1cccc(-c2ccc([C@H]3[C@@H](CO)N4CCCCN(C(=O)c5cccnc5)C[C@@H]34)cc2)c1	?	/	.	108	.	36	.
Cc1ccc(S(=O)(=O)N(C)C[C@@H]2OCCCC[C@H](C)Oc3ccc(NS(=O)(=O)c4ccc(F)cc4)cc3C(=O)N([C@H](C)CO)C[C@@H]2C)cc1	108.0	/	.	97.4	.	.	.
C[C@H]1CN([C@@H](C)CO)S(=O)(=O)c2ccc(-c3ccc(F)cc3)cc2O[C@H]1CN(C)C(=O)Nc1ccccc1F	?	/	.	110	.	56	55
C[C@@H]1CN([C@H](C)CO)S(=O)(=O)c2ccc(C#CCN(C)C)cc2O[C@H]1CN(C)Cc1cccnc1	95.7	.	.	100.7	.	.	42.2
CN1c2ccc(C#Cc3cccnc3)cc2[C@@H]2[C@@H](CCN2C(=O)C2CCCCC2)[C@H]1CO	119.3	/	.	110.3	.	40.8	42.5
c1ccc(-n2cc3c(c2)CCc2cn(-c4ccccc4)cc2CC3)cc1	/	.	/	/	/	/	/
CC(C)CC#Cc1ccc2c(c1)O[C@@H](CN(C)C(=O)Cc1cccnc1)[C@H](C)CN([C@@H](C)CO)S2(=O)=O	/	/	.	/	/	/	/
COC(=O)c1c(NC(=O)CC2Nc3cccc4cccc(c34)NC2=O)sc2c1CCCC2 (centres undefined)	/	.	/	/	/	/	/
C[C@@H]1CN([C@@H](C)CO)C(=O)Cc2cc(NC(=O)Cc3cn(C)c4ccccc34)ccc2O[C@H]1CN(C)Cc1ccc(Cl)c(Cl)c1	.	.	.	/	/	/	/
COc1ccc(NC(=O)N(C)C[C@H]2Oc3cc(-c4ccc(C)cc4)ccc3S(=O)(=O)N([C@H](C)CO)C[C@@H]2C)cc1	114	.	.	.	.	.	.
Cc1cccc(S(=O)(=O)N(C)C[C@@H]2OCc3ccccc3-c3c(n(C)c4ccccc34)C(=O)N([C@@H](C)CO)C[C@@H]2C)c1	100.3	.	.	102.8	.	.	80.4
COc1cccc(N(CC(=O)Nc2c(C)n(C)n(-c3ccccc3)c2=O)S(C)(=O)=O)c1	/	.	/	/	/	/	/
COc1ccc(NC(=O)N(C)C[C@@H]2OCCCC[C@H](C)Oc3ccc(N(C)C)cc3C(=O)N([C@H](C)CO)C[C@@H]2C)cc1	.	/	.	/	/	/	/
C[C@@H]1CN([C@H](C)CO)C(=O)c2cc(NC(=O)Nc3cccc4ccccc34)ccc2O[C@@H](C)CCCCO[C@H]1CN(C)C(=O)Nc1ccc(C(F)(F)F)cc1	.	/	.	/	/	/	/
CO[C@@H]1CN(C)C(=O)c2ccc(NC(C)=O)cc2OC[C@@H](C)N(CCC(F)(F)F)C[C@@H]1C	/	/	.	/	/	/	/
SMILES	T cruzi growth-1	IDH1 mut inh	KDM4C inh	T cruzi growth-2	T cruzi growth-3	3T3 cytotox	NIH3T3 tox 2
COc1ccccc1-c1ccc([C@@H]2[C@@H](CO)N(C(=O)C3CC3)[C@H]2C#N)cc1	105.4	/	.	.	.	.	.
Cc1ccc(NC(=O)CSc2nc3ccccc3s2)cc1C	/	.	/	/	/	/	/
Cc1cccc(OCC(=O)Nc2ccccc2C(=O)NC2CCCCC2)c1	/	.	/	/	/	/	/
COc1ccc(NC(=O)Nc2ccc3c(c2)C(=O)N([C@H](C)CO)C[C@H](C)[C@@H](CN(C)C(=O)Nc2ccc(OC)cc2)OCCCC[C@@H](C)O3)cc1	.	/	.	/	/	/	/
C[C@H](CO)N1C[C@H](C)[C@H](CN(C)S(=O)(=O)c2ccc(Cl)cc2)OCCCC[C@H](C)Oc2ccc(N(C)C)cc2C1=O	100	.	.	110	.	.	.
O=C(CSc1nnc(-c2ccncc2)n1-c1ccccc1)c1ccc([N+](=O)[O-])cc1	/	.	/	/	/	/	/
C[C@H](CO)N1C[C@H](C)[C@H](CN(C)S(=O)(=O)c2ccc(Cl)cc2)OCCCC[C@H](C)Oc2ccc(NS(=O)(=O)c3ccccc3)cc2C1=O	?	/	.	99.2	.	.	.
C[C@@H]1CN([C@@H](C)CO)S(=O)(=O)c2ccc(-c3ccncc3)cc2O[C@@H]1CN(C)Cc1ccncc1	105	.	.	100	.	36	65
Cc1ccc(S(=O)(=O)N(C)C[C@@H]2Oc3ccc(NS(=O)(=O)c4ccccc4)cc3CC(=O)N([C@H](C)CO)C[C@@H]2C)cc1	.	/	.	/	/	/	/
O=C(CN1CCOCC1)N1CC[C@@H]2[C@@H](CO)Nc3ccc(-c4ccccc4F)cc3[C@@H]21	.	/	.	/	/	/	/
COc1cccc(C#Cc2ccc3c(c2)O[C@@H](CN(C)C(C)=O)[C@H](C)CN([C@H](C)CO)S3(=O)=O)c1	.	.	.	/	/	/	/
O=C(CN1CCCCC1)Nc1sc2c(c1C(=O)Nc1ccc(Cl)cc1)CCC2	/	.	/	/	/	/	/
C[C@H]1CN([C@@H](C)CO)C(=O)c2cc(C#Cc3ccccc3F)cnc2O[C@@H]1CN(C)C(=O)Cc1ccncc1	95	.	.	?	.	.	.
C[C@@H]1CN([C@@H](C)CO)S(=O)(=O)c2ccc(C#CC3CC3)cc2O[C@@H]1CN(C)C(=O)c1cccc(F)c1	/	/	.	/	/	/	/
COc1ccc(CN(C)C[C@H]2OCCCC[C@H](C)Oc3ccc(NC(=O)Nc4ccc(OC)cc4)cc3C(=O)N([C@H](C)CO)C[C@@H]2C)cc1	.	/	.	/	/	/	/
O=C(NCC[C@H]1CC[C@@H](NS(=O)(=O)c2ccc(Cl)cc2)[C@H](CO)O1)c1ccccc1F	.	.	.	/	/	/	/

Screening results from PubChem.
